From ChEMBL document CHEMBL3864180, “Buried Hydrogen Bond Interactions Contribute to the High Potency of Complement Factor D Inhibitors” (ACS Med Chem Lett, 2016) come the findings set out here.

pIC50, pKd: −log10 of the molar value.

In assay [1] the target is T1, Complement factor D (Homo sapiens, UniProt P00746). Description: Binding affinity to complement factor D (unknown origin).
In assay [2] the target is T1, Complement factor D. The experiment in a line: Competitive inhibition of human complement factor D preincubated for 1 hr followed by addition of Z-Lys-thiobenzyl ester as substrate measured over 50 mins at 1 min interval. The procedure, abridged:
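Enzyme was factor D purified from normal human serum. Substrate Z-Lys-thiobenzyl ester (Z-Lys-Sbzl), read by absorbance. IC50 is the average of at least two independent triplicate experiments.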

Assay [3] concerns the target T1, Complement factor D. The experiment in a line: Binding affinity to recombinant human C-terminal 6His-tagged/biotinylated complement factor D (26 to 253 residues) expressed in Sf9 insect cells by biolayer interferometry method. The gist of the method:
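Biotinylated recombinant human factor D expressed in Sf9 insect cells; direct binding read by bio-layer interferometry. Kd taken from the mean of two independent experiments, with standard deviations.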
On the technique in general: In BLI a coated tip is dipped into the sample, and binding shifts an interference pattern.

In assay [4] the target is T1, Complement factor D. The experiment in a line: Binding affinity to recombinant human C-terminal 6His-tagged/biotinylated complement factor D (26 to 253 residues) expressed in Sf9 insect cells assessed as association constant measured after 300 to 900 secs by biolayer interferometry method.
The target in assay [5] is T1, Complement factor D. Description: Binding affinity to recombinant human C-terminal 6His-tagged/biotinylated complement factor D (26 to 253 residues) expressed in Sf9 insect cells assessed as dissociation constant measured after 300 to 1800 secs by biolayer interferometry method.
Assay [6] addresses T1, Complement factor D. The experiment in a line: Inhibition of recombinant human C-terminal 6His-tagged complement factor D (26 to 253 residues) expressed in Sf9 insect cells preincubated for 1 hr followed by addition of Z-Lys-thiobenzyl ester as substrate measured over 50 mins at 1 min interval. The gist of the method:
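Enzyme was recombinant human factor D expressed in Sf9 insect cells. Substrate Z-Lys-thiobenzyl ester, read by absorbance. OD was converted to product concentration with an extinction coefficient of 13260 M-1cm-1 and a 0.29 cm path correction.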

T1 sequence (P00746 whole entry): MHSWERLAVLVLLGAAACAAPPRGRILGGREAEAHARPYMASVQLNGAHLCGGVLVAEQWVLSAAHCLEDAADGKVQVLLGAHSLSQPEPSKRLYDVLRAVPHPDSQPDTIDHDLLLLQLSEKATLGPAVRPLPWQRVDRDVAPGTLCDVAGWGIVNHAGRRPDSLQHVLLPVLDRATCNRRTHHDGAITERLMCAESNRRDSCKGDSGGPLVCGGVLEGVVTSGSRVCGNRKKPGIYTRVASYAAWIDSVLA

With `N=C(N)c1cc2ccc(OC(=O)c3cccs3)cc2s1`, the pIC50 – broadly, the IC50 on a negative log10 scale, so that one unit is a factor of ten – at Complement factor D [1] is 7.01.
Consider `O=c1[nH]c2ccccc2c(=O)o1`, for which the negative logarithm of the IC50 (pIC50) on Complement factor D [1] is 5.54.
As for `NC(=O)c1nn(CC(=O)N2CCS[C@H]2C(=O)Nc2cccc(Br)n2)c2ncccc12`, the pIC50 at Complement factor D [2] was 7.56; on Complement factor D [6] it was 7.72. In addition, at Complement factor D [3], the pKd (usually the Kd on a negative log10 scale, so that one unit is a factor of ten) is 7.72. Moreover, the values for the K at Complement factor D [4] and at Complement factor D [5] were 173000 M⁻¹ s⁻¹ and 0.00327 s⁻¹, respectively.
Consider `NC(=O)c1nn(CC(=O)N2[C@@H]3C[C@@H]3C[C@H]2C(=O)Nc2cccc(Br)n2)c2ncccc12`, for which, on Complement factor D [2], the pIC50 is 7.50. Moreover, on Complement factor D [3], the pKd was 7.77. The K on Complement factor D [4] worked out at 212000 M⁻¹ s⁻¹; at Complement factor D [5] it was 0.00361 s⁻¹.
Regarding `O=C(Nc1cccc(Br)n1)[C@@H]1C[C@H]2C[C@H]2N1C(=O)Cn1ncc2ccccc21`, the K on Complement factor D [4] was 15800 M⁻¹ s⁻¹; on Complement factor D [5], 0.189 s⁻¹.
Taken in the same sequence, the figures for `O=C(Nc1cccc(Br)n1)[C@@H]1SCCN1C(=O)Cn1ncc2ccccc21` were 132000 M⁻¹ s⁻¹ and 0.292 s⁻¹.
